# ChEMBL document CHEMBL1800030, “Synthesis and biological evaluation of anilino substituted pyrimidine linked pyrrolobenzodiazepines as potential anticancer agents” (Bioorg Med Chem Lett, 2010)
# The source made the active and inactive calls.
# Experiments:
# [1] = tested on: A2780; experiment: Cytotoxicity against human A2780 cells after 48 hrs by SRB assay; assay type: functional; conditions: A2780, 48 h
# Procedure, shortened: (§1)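 Cells from human breast, oral, ovary, colon, lung, prostate and cervix cancer lines were tested by sulforhodamine B assay. GI50 is 50% growth inhibition, given as mean ± SEM of three determinations. Activity cutoff was GI50 ≤10^-5 M. Adriamycin served as positive control.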
# [2] = tested on: Nucleic Acid; experiment: Inhibition of BamH1-induced DNA cleavage activity in Escherichia coli pBR322 at 4 uM after 24 hrs by agarose gel electrophoresis; assay type: nucleic-acid assay
# Procedure, shortened: (§2)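 pBR322 plasmid DNA was incubated with compound at 2–32 µM and then digested with BamHI. Restriction-digestion inhibition was judged against cut (BamHI, no compound) and uncut vector lanes.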
# [3] = tested on: Nucleic Acid; experiment: Binding affinity to calf thymus DNA assessed as change in melting temperature at compound to DNA molar ratio of 1:5 at pH 7 after 18 hrs at 37 degC by thermal denaturation assay; assay type: nucleic-acid assay; conditions: Bos taurus
# [4] = tested on: A549; experiment: Cytotoxicity against human A549 cells after 48 hrs by SRB assay; assay type: functional; conditions: A549, 48 h; procedure, shortened: as §1
# [5] = tested on: A-375; experiment: Induction of mitochondrial dysfunction in human A375 cells assessed as increase in cytosolic cytochrome c level at 4 uM after 24 hrs by Western blot analysis; assay type: functional, cell-based
# Procedure, shortened: (§3)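 A375 cells were treated at 4 µM for 24 h, then p53 or cytosolic cytochrome c levels were measured by Western blot. β-Actin served as loading control. Controls were untreated cells and untreated cells plus DMSO.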
# [6] = tested on: A-375; experiment: Cell cycle arrest in human A375 cells assessed as accumulation at G0/G1 phase at 4 uM after 24 hrs by propidium iodide staining based FACS analysis (reference value: 64.7 to 66.26%); assay type: functional
# [7] = tested on: SiHa; experiment: Cytotoxicity against human SiHa cells after 48 hrs by SRB assay; assay type: functional; procedure, shortened: as §1
# [8] = tested on: A-375; experiment: Cell cycle arrest in human A375 cells assessed as accumulation at S phase at 4 uM after 24 hrs by propidium iodide staining based FACS analysis (reference value: 12.04 to 15.67%); assay type: functional
# [9] = tested on: ZR-75-1; experiment: Cytotoxicity against human ZR-75-1 cells after 48 hrs by SRB assay; assay type: functional; conditions: ZR-75-1, 48 h; procedure, shortened: as §1
# [10] = tested on: COLO 205; experiment: Cytotoxicity against human COLO205 cells after 48 hrs by SRB assay; assay type: functional; conditions: COLO 205, 48 h; procedure, shortened: as §1
# [11] = Cytotoxicity against human DWD cells after 48 hrs by SRB assay; assay type: functional; procedure, shortened: as §1
# [12] = Cytotoxicity against human Gurav cells after 48 hrs by SRB assay; assay type: functional; procedure, shortened: as §1
# [13] = tested on: KB; experiment: Cytotoxicity against human KB cells after 48 hrs by SRB assay; assay type: functional; procedure, shortened: as §1
# [14] = tested on: A-375; experiment: Upregulation of p53 gene expression in human A375 cells at 4 uM after 24 hrs by Western blot analysis; assay type: functional, cell-based; procedure, shortened: as §3
# [15] = tested on: A-375; experiment: Cell cycle arrest in human A375 cells assessed as accumulation at G2/M phase at 4 uM after 24 hrs by propidium iodide staining based FACS analysis (reference value: 17.65 to 23.26%); assay type: functional
# [16] = tested on: A-375; experiment: Cytotoxicity against human A375 cells after 24 hrs by MTT assay; assay type: functional, cell-based; conditions: A-375, 24 h
# Procedure, shortened: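 MTT proliferation assay on A375 cells, with the IC50 derived from it.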
# [17] = tested on: PC-3; experiment: Cytotoxicity against human PC3 cells after 48 hrs by SRB assay; assay type: functional; conditions: PC-3, 48 h; procedure, shortened: as §1
# [18] = tested on: HOP-62; experiment: Cytotoxicity against human HOP62 cells after 48 hrs by SRB assay; assay type: functional; conditions: HOP-62, 48 h; procedure, shortened: as §1
# [19] = tested on: A-375; experiment: Induction of apoptosis in human A375 cells assessed as PARP cleavage at 4 uM after 24 hrs by Western blot analysis
# [20] = tested on: MCF7; experiment: Cytotoxicity against human MCF7 cells after 48 hrs by SRB assay; assay type: functional; conditions: MCF7, 48 h; procedure, shortened: as §1
# [21] = tested on: A-375; experiment: Cytotoxicity against human A375 cells assessed as cell viability at 4 uM after 24 hrs by real time cell analyzer; assay type: functional; conditions: A-375, 24 h, read-out: Activity
# Procedure, shortened: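 A375 cell viability was measured after exposure to compound at 4 µM, with percent viability reported.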
# [22] = tested on: A-375; experiment: Induction of apoptosis in human A375 cells at 4 uM after 24 hrs by FACS analysis (reference value: 5.61%); assay type: functional
# [23] = tested on: Nucleic Acid; experiment: Inhibition of BamH1-induced DNA cleavage activity in Escherichia coli pBR322 at 8 uM after 24 hrs by agarose gel electrophoresis; assay type: nucleic-acid assay; procedure, shortened: as §2
# [24] = tested on: Nucleic Acid; experiment: Inhibition of BamH1-induced DNA cleavage activity in Escherichia coli pBR322 at 16 uM after 24 hrs by agarose gel electrophoresis; assay type: nucleic-acid assay
# Procedure, shortened: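 RED100 restriction-digestion assay: pBR322 vector DNA incubated with compound at 2, 4, 8, 16 and 32 µM, then digested with BamHI. Lanes are compared with uncut vector and with vector cut by BamHI without compound. DNA binding is read as inhibition of BamHI cleavage.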
inhibition [2],ΔTm [3] [°C],SMILES,GI50 [1] [nM],GI50 [4] [nM],Activity [5],Activity [6] [%],GI50 [7] [nM],Activity [8] [%],GI50 [9] [nM],GI50 [10] [nM],GI50 [11] [nM],GI50 [12] [nM],GI50 [13] [nM],Activity [14],Activity [15] [%],IC50 [16] [nM],GI50 [17] [nM],GI50 [18] [nM],Activity [19],GI50 [20] [nM],further results
inactive,2.5,COc1cc2c(cc1OCCCCC(=O)Nc1ccc(C)c(Nc3nccc(-c4cc(OC)c(OC)c(OC)c4)n3)c1)N=C[C@@H]1C[C@H](F)CN1C2=O,180,2500,Active,76.76,1800,17.19,2700,2100,180,150,170,Active,6.04,5600,170,120,Active,160,viability at 4 µM [21]: 64.9%; Activity [22]: 36.15%
–,–,Cc1ccc(NC(=O)c2ccc(CBr)cc2)cc1Nc1nccc(-c2cccnc2)n1,–,–,–,68,–,11,–,–,–,–,–,–,21,–,–,–,–,–,–
–,1.4,COc1cc2c(cc1OCCCCC(=O)Nc1ccc(C)c(Nc3nccc(-c4cc(OC)c(OC)c(OC)c4)n3)c1)N=C[C@@H]1CCCN1C2=O,180,2300,–,–,1800,–,2600,2300,1800,2000,170,–,–,–,1800,2400,–,2000,–
inactive,7.1,COc1cc2c(cc1OCc1ccc(C(=O)Nc3ccc(C)c(Nc4nccc(-c5cccnc5)n4)c3)cc1)N=C[C@@H]1C[C@H](F)CN1C2=O,130,160,Active,98.44,120,0.2,150,< 100,140,130,120,Active,0.16,160,140,150,Active,< 100,inhibition [23]: Active; viability at 4 µM [21]: 33.7%; Activity [22]: 83.86%
inactive,2.1,COc1cc2c(cc1OCCCCC(=O)Nc1ccc(C)c(Nc3nccc(-c4cccnc4)n3)c1)N=C[C@@H]1CCCN1C2=O,2400,2300,Active,80.98,2200,13.98,170,2300,2500,< 100,180,Active,6.47,5500,2030,160,Active,170,viability at 4 µM [21]: 72%; Activity [22]: 41.59%
inactive,6.8,COc1cc2c(cc1OCc1ccc(C(=O)Nc3ccc(C)c(Nc4nccc(-c5cccnc5)n4)c3)cc1)N=C[C@@H]1CCCN1C2=O,130,140,Active,80.98,170,13.55,160,120,130,< 100,140,Active,5.67,1100,150,170,Active,140,inhibition [23]: Active; viability at 4 µM [21]: 48%; Activity [22]: 49.7%
–,–,COc1cccc2c1C(=O)c1c(O)c3c(c(O)c1C2=O)C[C@@](O)(C(=O)CO)C[C@@H]3O[C@H]1C[C@H](N)[C@H](O)[C@H](C)O1 [DOXORUBICIN],< 100,150,–,–,2100,–,130,< 100,< 100,120,110,–,–,–,170,140,–,< 100,–

SMILES,inhibition [2],ΔTm [3] [°C],GI50 [1] [nM],GI50 [4] [nM],Activity [5],Activity [6] [%],GI50 [7] [nM],Activity [8] [%],GI50 [9] [nM],GI50 [10] [nM],GI50 [11] [nM],GI50 [12] [nM],GI50 [13] [nM],Activity [14],Activity [15] [%],IC50 [16] [nM],GI50 [17] [nM],GI50 [18] [nM],Activity [19],GI50 [20] [nM],further results
COc1cc2c(cc1O)N=C[C@@H]1CCCN1C2=O,–,0.7,140,160,–,–,170,–,–,110,–,160,170,–,–,–,200,150,–,170,inhibition [24]: Active
